ChEMBL document CHEMBL4689842, “EUbOPEN Chemogenomics Library wave 1” (2021)

Tested on: U2OS
Test: Multiplex assay against U2OS
Assay type: toxicity, cell-based
Conditions: human
Method in brief: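 Cells stained live at seeding with Hoechst33342, BioTracker Green Microtubule Cytoskeleton Dye, MitoTracker Red and Annexin V Alexa Fluor 680 were imaged on a CQ1 microscope at 37°C and 5% CO2 after compound addition. Their classification by CellPathfinder machine-learning gating ran from Hoechst high-intensity objects versus normal cells, to healthy, pyknosed or fragmented nuclei among normal cells, to mitotic or apoptotic among pyknosed cells. Tubulin, mitochondrial-mass and membrane-permeability phenotypes are per cents of healthy-nucleus cells.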

[1] = 12 h, 1 µM, compound concentration 1 uM, replicate 1
[2] = 12 h, 1 µM, compound concentration 1 uM, replicate 2
[3] = 12 h, 10 µM, compound concentration 10 uM, replicate 1
[4] = 12 h, 10 µM, compound concentration 10 uM, replicate 2
[5] = 24 h, 1 µM, compound concentration 1 uM, replicate 1
[6] = 24 h, 1 µM, compound concentration 1 uM, replicate 2
[7] = 24 h, 10 µM, compound concentration 10 uM, replicate 1
[8] = 24 h, 10 µM, compound concentration 10 uM, replicate 2
[9] = 48 h, 1 µM, compound concentration 1 uM, replicate 1
[10] = 48 h, 1 µM, compound concentration 1 uM, replicate 2
[11] = 48 h, 10 µM, compound concentration 10 uM, replicate 1
[12] = 48 h, 10 µM, compound concentration 10 uM, replicate 2

CNc1cc(Oc2cc(C(=O)Nc3cc(N4CCN(C)CC4)cc(C(F)(F)F)c3)ccc2C)ncn1
Population Apoptotic (%) [1]: 32%
Population Healthy Nuclei (%) [1]: 59%
Population Hoechst High Intensity Objects (%) [1]: 11%
Population Membrane Permeable-Phenotype (%) [1]: 4%
Population Mitochondria Different-Phenotype (%) [1]: 68%
Population Mitotic Cells (%) [1]: 67%
Population Normal (%) [1]: 88%
Population Pyknosed Nuclei (%) [1]: 30%
Population Tubulin-Different-Phenotype (%) [1]: 60%
Total Cell Count [1]: 176
Population Apoptotic (%) [2]: 54%
Population Fragmented Nuclei (%) [2]: 10%
Population Healthy Nuclei (%) [2]: 73%
Population Hoechst High Intensity Objects (%) [2]: 2%
Population Membrane Permeable-Phenotype (%) [2]: 10%
Population Mitochondria Different-Phenotype (%) [2]: 60%
Population Mitotic Cells (%) [2]: 45%
Population Normal (%) [2]: 97%
Population Pyknosed Nuclei (%) [2]: 16%
Population Tubulin-Different-Phenotype (%) [2]: 52%
Total Cell Count [2]: 56
Population Apoptotic (%) [3]: 90%
Population Fragmented Nuclei (%) [3]: 40%
Population Healthy Nuclei (%) [3]: 10%
Population Hoechst High Intensity Objects (%) [3]: 6%
Population Membrane Permeable-Phenotype (%) [3]: 100%
Population Mitochondria Different-Phenotype (%) [3]: 100%
Population Mitotic Cells (%) [3]: 9%
Population Normal (%) [3]: 93%
Population Pyknosed Nuclei (%) [3]: 48%
Population Tubulin-Different-Phenotype (%) [3]: 100%
Total Cell Count [3]: 116
Population Apoptotic (%) [4]: 73%
Population Fragmented Nuclei (%) [4]: 24%
Population Healthy Nuclei (%) [4]: 13%
Population Hoechst High Intensity Objects (%) [4]: 33%
Population Membrane Permeable-Phenotype (%) [4]: 58%
Population Mitochondria Different-Phenotype (%) [4]: 66%
Population Mitotic Cells (%) [4]: 26%
Population Normal (%) [4]: 66%
Population Pyknosed Nuclei (%) [4]: 61%
Population Tubulin-Different-Phenotype (%) [4]: 66%
Total Cell Count [4]: 70
Population Apoptotic (%) [5]: 46%
Population Fragmented Nuclei (%) [5]: 11%
Population Healthy Nuclei (%) [5]: 64%
Population Hoechst High Intensity Objects (%) [5]: 9%
Population Membrane Permeable-Phenotype (%) [5]: 10%
Population Mitochondria Different-Phenotype (%) [5]: 64%
Population Mitotic Cells (%) [5]: 53%
Population Normal (%) [5]: 90%
Population Pyknosed Nuclei (%) [5]: 23%
Population Tubulin-Different-Phenotype (%) [5]: 55%
Total Cell Count [5]: 174
Population Apoptotic (%) [6]: 50%
Population Fragmented Nuclei (%) [6]: 16%
Population Healthy Nuclei (%) [6]: 63%
Population Hoechst High Intensity Objects (%) [6]: 6%
Population Membrane Permeable-Phenotype (%) [6]: 13%
Population Mitochondria Different-Phenotype (%) [6]: 68%
Population Mitotic Cells (%) [6]: 50%
Population Normal (%) [6]: 93%
Population Pyknosed Nuclei (%) [6]: 19%
Population Tubulin-Different-Phenotype (%) [6]: 51%
Total Cell Count [6]: 58
Population Apoptotic (%) [7]: 93%
Population Fragmented Nuclei (%) [7]: 47%
Population Healthy Nuclei (%) [7]: 3%
Population Hoechst High Intensity Objects (%) [7]: 10%
Population Membrane Permeable-Phenotype (%) [7]: 100%
Population Mitochondria Different-Phenotype (%) [7]: 100%
Population Mitotic Cells (%) [7]: 6%
Population Normal (%) [7]: 89%
Population Pyknosed Nuclei (%) [7]: 48%
Population Tubulin-Different-Phenotype (%) [7]: 100%
Total Cell Count [7]: 120
Population Apoptotic (%) [8]: 76%
Population Fragmented Nuclei (%) [8]: 16%
Population Healthy Nuclei (%) [8]: 23%
Population Hoechst High Intensity Objects (%) [8]: 48%
Population Membrane Permeable-Phenotype (%) [8]: 80%
Population Mitochondria Different-Phenotype (%) [8]: 80%
Population Mitotic Cells (%) [8]: 23%
Population Normal (%) [8]: 51%
Population Pyknosed Nuclei (%) [8]: 60%
Population Tubulin-Different-Phenotype (%) [8]: 80%
Total Cell Count [8]: 76
Population Apoptotic (%) [9]: 54%
Population Fragmented Nuclei (%) [9]: 21%
Population Healthy Nuclei (%) [9]: 60%
Population Hoechst High Intensity Objects (%) [9]: 6%
Population Membrane Permeable-Phenotype (%) [9]: 11%
Population Mitochondria Different-Phenotype (%) [9]: 50%
Population Mitotic Cells (%) [9]: 45%
Population Normal (%) [9]: 93%
Population Pyknosed Nuclei (%) [9]: 18%
Population Tubulin-Different-Phenotype (%) [9]: 49%
Total Cell Count [9]: 163
Population Apoptotic (%) [10]: 50%
Population Fragmented Nuclei (%) [10]: 14%
Population Healthy Nuclei (%) [10]: 70%
Population Hoechst High Intensity Objects (%) [10]: 4%
Population Membrane Permeable-Phenotype (%) [10]: 24%
Population Mitochondria Different-Phenotype (%) [10]: 54%
Population Mitotic Cells (%) [10]: 50%
Population Normal (%) [10]: 95%
Population Pyknosed Nuclei (%) [10]: 14%
Population Tubulin-Different-Phenotype (%) [10]: 50%
Total Cell Count [10]: 51
Population Apoptotic (%) [11]: 96%
Population Fragmented Nuclei (%) [11]: 52%
Population Healthy Nuclei (%) [11]: 2%
Population Hoechst High Intensity Objects (%) [11]: 20%
Population Membrane Permeable-Phenotype (%) [11]: 100%
Population Mitochondria Different-Phenotype (%) [11]: 100%
Population Mitotic Cells (%) [11]: 3%
Population Normal (%) [11]: 80%
Population Pyknosed Nuclei (%) [11]: 45%
Population Tubulin-Different-Phenotype (%) [11]: 100%
Total Cell Count [11]: 142
Population Apoptotic (%) [12]: 47%
Population Fragmented Nuclei (%) [12]: 22%
Population Healthy Nuclei (%) [12]: 45%
Population Hoechst High Intensity Objects (%) [12]: 50%
Population Membrane Permeable-Phenotype (%) [12]: 89%
Population Mitochondria Different-Phenotype (%) [12]: 89%
Population Mitotic Cells (%) [12]: 52%
Population Normal (%) [12]: 50%
Population Pyknosed Nuclei (%) [12]: 31%
Population Tubulin-Different-Phenotype (%) [12]: 89%
Total Cell Count [12]: 85

CCc1cccc(CC)c1NC(=O)c1nn(C)c2c1CCc1cnc(Nc3ccc(C(=O)NC4CCN(C)CC4)cc3OC(F)(F)F)nc1-2
Population Apoptotic (%) [1]: 34%
Population Fragmented Nuclei (%) [1]: 18%
Population Healthy Nuclei (%) [1]: 60%
Population Hoechst High Intensity Objects (%) [1]: 9%
Population Membrane Permeable-Phenotype (%) [1]: 3%
Population Mitochondria Different-Phenotype (%) [1]: 22%
Population Mitotic Cells (%) [1]: 65%
Population Normal (%) [1]: 90%
Population Pyknosed Nuclei (%) [1]: 20%
Population Tubulin-Different-Phenotype (%) [1]: 12%
Total Cell Count [1]: 191
Population Apoptotic (%) [2]: 40%
Population Fragmented Nuclei (%) [2]: 1%
Population Healthy Nuclei (%) [2]: 83%
Population Hoechst High Intensity Objects (%) [2]: 13%
Population Membrane Permeable-Phenotype (%) [2]: 5%
Population Mitochondria Different-Phenotype (%) [2]: 14%
Population Mitotic Cells (%) [2]: 60%
Population Normal (%) [2]: 86%
Population Pyknosed Nuclei (%) [2]: 15%
Population Tubulin-Different-Phenotype (%) [2]: 18%
Total Cell Count [2]: 51
Population Apoptotic (%) [3]: 50%
Population Fragmented Nuclei (%) [3]: 18%
Population Healthy Nuclei (%) [3]: 54%
Population Hoechst High Intensity Objects (%) [3]: 5%
Population Membrane Permeable-Phenotype (%) [3]: 34%
Population Mitochondria Different-Phenotype (%) [3]: 97%
Population Mitotic Cells (%) [3]: 50%
Population Normal (%) [3]: 94%
Population Pyknosed Nuclei (%) [3]: 26%
Population Tubulin-Different-Phenotype (%) [3]: 99%
Total Cell Count [3]: 156
Population Apoptotic (%) [4]: 46%
Population Fragmented Nuclei (%) [4]: 12%
Population Healthy Nuclei (%) [4]: 70%
Population Membrane Permeable-Phenotype (%) [4]: 15%
Population Mitochondria Different-Phenotype (%) [4]: 98%
Population Mitotic Cells (%) [4]: 53%
Population Pyknosed Nuclei (%) [4]: 17%
Population Tubulin-Different-Phenotype (%) [4]: 86%
Total Cell Count [4]: 75
Population Apoptotic (%) [5]: 44%
Population Fragmented Nuclei (%) [5]: 15%
Population Healthy Nuclei (%) [5]: 64%
Population Hoechst High Intensity Objects (%) [5]: 7%
Population Membrane Permeable-Phenotype (%) [5]: 3%
Population Mitochondria Different-Phenotype (%) [5]: 18%
Population Mitotic Cells (%) [5]: 55%
Population Normal (%) [5]: 92%
Population Pyknosed Nuclei (%) [5]: 20%
Population Tubulin-Different-Phenotype (%) [5]: 11%
Total Cell Count [5]: 190
Population Apoptotic (%) [6]: 37%
Population Fragmented Nuclei (%) [6]: 7%
Population Healthy Nuclei (%) [6]: 81%
Population Hoechst High Intensity Objects (%) [6]: 10%
Population Membrane Permeable-Phenotype (%) [6]: 5%
Population Mitochondria Different-Phenotype (%) [6]: 12%
Population Mitotic Cells (%) [6]: 62%
Population Normal (%) [6]: 89%
Population Pyknosed Nuclei (%) [6]: 11%
Population Tubulin-Different-Phenotype (%) [6]: 19%
Total Cell Count [6]: 53
Population Apoptotic (%) [7]: 56%
Population Fragmented Nuclei (%) [7]: 20%
Population Healthy Nuclei (%) [7]: 48%
Population Hoechst High Intensity Objects (%) [7]: 5%
Population Membrane Permeable-Phenotype (%) [7]: 40%
Population Mitochondria Different-Phenotype (%) [7]: 100%
Population Mitotic Cells (%) [7]: 43%
Population Normal (%) [7]: 94%
Population Pyknosed Nuclei (%) [7]: 30%
Population Tubulin-Different-Phenotype (%) [7]: 97%
Total Cell Count [7]: 156
Population Apoptotic (%) [8]: 50%
Population Fragmented Nuclei (%) [8]: 15%
Population Healthy Nuclei (%) [8]: 63%
Population Hoechst High Intensity Objects (%) [8]: 2%
Population Membrane Permeable-Phenotype (%) [8]: 26%
Population Mitochondria Different-Phenotype (%) [8]: 91%
Population Mitotic Cells (%) [8]: 50%
Population Normal (%) [8]: 97%
Population Pyknosed Nuclei (%) [8]: 20%
Population Tubulin-Different-Phenotype (%) [8]: 73%
Total Cell Count [8]: 77
Population Apoptotic (%) [9]: 46%
Population Fragmented Nuclei (%) [9]: 19%
Population Healthy Nuclei (%) [9]: 54%
Population Hoechst High Intensity Objects (%) [9]: 9%
Population Membrane Permeable-Phenotype (%) [9]: 5%
Population Mitochondria Different-Phenotype (%) [9]: 18%
Population Mitotic Cells (%) [9]: 53%
Population Normal (%) [9]: 90%
Population Pyknosed Nuclei (%) [9]: 25%
Population Tubulin-Different-Phenotype (%) [9]: 17%
Total Cell Count [9]: 179
Population Apoptotic (%) [10]: 9%
Population Fragmented Nuclei (%) [10]: 16%
Population Healthy Nuclei (%) [10]: 72%
Population Hoechst High Intensity Objects (%) [10]: 4%
Population Membrane Permeable-Phenotype (%) [10]: 7%
Population Mitochondria Different-Phenotype (%) [10]: 19%
Population Mitotic Cells (%) [10]: 90%
Population Normal (%) [10]: 95%
Population Pyknosed Nuclei (%) [10]: 11%
Population Tubulin-Different-Phenotype (%) [10]: 23%
Total Cell Count [10]: 49
Population Apoptotic (%) [11]: 57%
Population Fragmented Nuclei (%) [11]: 27%
Population Healthy Nuclei (%) [11]: 34%
Population Hoechst High Intensity Objects (%) [11]: 5%
Population Membrane Permeable-Phenotype (%) [11]: 57%
Population Mitochondria Different-Phenotype (%) [11]: 95%
Population Mitotic Cells (%) [11]: 42%
Population Normal (%) [11]: 94%
Population Pyknosed Nuclei (%) [11]: 38%
Population Tubulin-Different-Phenotype (%) [11]: 98%
Total Cell Count [11]: 188
Population Apoptotic (%) [12]: 44%
Population Fragmented Nuclei (%) [12]: 11%
Population Healthy Nuclei (%) [12]: 51%
Population Membrane Permeable-Phenotype (%) [12]: 35%
Population Mitochondria Different-Phenotype (%) [12]: 86%
Population Mitotic Cells (%) [12]: 55%
Population Pyknosed Nuclei (%) [12]: 37%
Population Tubulin-Different-Phenotype (%) [12]: 64%
Total Cell Count [12]: 97
